Data: PMC5575737 (Bioorganic & medicinal chemistry letters, 2017)
pIC50: −log10 of the molar value. One block for each compound: values may come before it.

Experiments:
[1] = tested on: H460 cells; assay: Annexin V apoptosis assay; assay type: cell-based
Procedure, shortened: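 H460 cells in 6-well plates were treated with the test compound in 10% (w/v) 2-HPβCD aqueous solution or in DMSO. Controls were 2-HPβCD vehicle and cisplatin. Cells were stained with Annexin V-FITC plus propidium iodide and imaged by fluorescence microscopy (20× objective) at 12, 14, 17 and 20 h. Read-outs were green versus green+red fluorescence and membrane blebbing.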

[2] = tested on: four NSCLC lines (NCI-H460, NCI-H1975, A549, HCC827); assay: MTT cell viability assay, all four lines; assay type: cell-based; conditions: 72 h, read-out: IC50 values, range over four NSCLC lines
Procedure, shortened: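 Cells were exposed for 72 h, then viability was read by MTT. Test compound was dissolved in DMSO and diluted with water to 1% DMSO, giving at most 0.032% DMSO final in medium. A parallel run used stock in 10% (w/v) 2-HPβCD (≤0.008% final), with 0.008% 2-HPβCD vehicle controls. Cisplatin was dissolved in water. IC50 was the concentration giving 50% loss of viability versus control cells.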

[3] = Solubility in water, water/DMSO and 2-HPβCD solutions; assay type: physicochemical; conditions: for behaviour on addition of water to the DMSO solution: final 1% DMSO in water
[4] = tested on: H460 cells; assay: JC-1 mitochondrial membrane potential assay; assay type: cell-based
[5] = tested on: C57BL/6 mice; assay: Preliminary in vivo toxicity study
[6] = tested on: DNA; assay: DNA interaction: viscosity and fluorescent intercalator displacement assays; assay type: binding
[7] = tested on: nine NSCLC lines; assay: NCI-60 one-dose assay, average; assay type: cell-based, human; conditions: average over the NSCLC lines tested; single dose 10 μM
Procedure, shortened: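 The NCI DTP ran the NCI-60 one-dose screen. Cells were plated at densities matched to doubling rate and incubated overnight, then exposed to 10 μM test compound for […]. Growth percentage came from protein density at the end versus the start of exposure. Values were averaged across the nine NSCLC lines.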

[8] = tested on: H460 cells; conditions: cited from earlier work
[9] = tested on: NCI-H460; assay: NCI-60 five-dose assay; assay type: cell-based, human
Procedure, shortened: (§1)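 The NCI DTP ran the NCI-60 five-dose screen. Cells were exposed to the test compound at 10 nM, 100 nM, 1 μM, 10 μM and 100 μM. Read-outs were growth inhibition by 50% (GI50), total growth inhibition (TGI) and 50% lethal concentration (LC50), each relative to control cells.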

[10] = tested on: HOP-62; assay: NCI-60 five-dose assay; assay type: cell-based, human
Procedure, shortened: as §1

[11] = tested on: NCI-H522; assay: NCI-60 five-dose assay; assay type: cell-based, human
Procedure, shortened: as §1

[12] = tested on: NCI-H226; assay: NCI-60 five-dose assay; assay type: cell-based, human
Procedure, shortened: as §1

[13] = tested on: A549/ATCC; assay: NCI-60 five-dose assay; assay type: cell-based, human
Procedure, shortened: as §1

[14] = tested on: EKVZ; assay: NCI-60 five-dose assay; assay type: cell-based, human
Procedure, shortened: as §1

[15] = tested on: HOP-92; assay: NCI-60 five-dose assay; assay type: cell-based, human
Procedure, shortened: as §1

Compound: CCc1n(Cc2ccc3ccccc3c2)cc[n+]1Cc1ccc2ccccc2c1.[Br-] [Compound 2]
time at which strong green fluorescence (Annexin V-FITC) was observed ([1]; 40 μM, water/DMSO solution): 1 h | time of treatment at which blebbing occurs ([1]; 2-HPβCD vehicle): 14 h | mode of cell death ([1]; DMSO or 2-HPβCD vehicle, two independent trials): causes apoptosis | time of treatment at which blebbing occurs ([1]; DMSO vehicle): 3 h | pIC50 [2]: 5.46 to 6.18 | behaviour on addition of water to the DMSO solution [3]: remained soluble | red fluorescence (J-aggregates, intact MMP) ([4]; 20 μM, 1 hour versus 15 minutes): apparent decrease in intensity | red fluorescence (J-aggregates, intact MMP) ([4]; 40 μM, 30 minutes): minimal red fluorescence | red fluorescence (J-aggregates, intact MMP) ([4]; 40 μM, 1 hour and 2.5 hours): minimal red fluorescence | clinical observation the day after the second injection ([5]; 15 mg/kg IP on day fourteen, two surviving mice): both animals were sacrificed due to lethargic movement | body weight after first injection ([5]; 20 mg/kg IP): sharp decrease in weight | mortality ([5]; 20 mg/kg IP on day zero in 20% 2-HPβCD, day two): one mouse from the experimental group was found deceased | overall toxicity ([5]; 20 mg/kg then 15 mg/kg IP): quite toxic at the doses administered | average weight loss ([5]; after second injection, 15 mg/kg IP on day fourteen): around 6% | interaction with DNA [6]: little to no interaction with DNA | Growth % Average [7]: 4.18%

pIC50 [2]: 5.46 to 6.18 | solubility in 2-HPβCD solution ([3]; 10% 2-HPβCD by weight in water): mostly soluble | behaviour on addition of water to the DMSO solution [3]: remained soluble
Compound: CC(C)c1n(Cc2ccc3ccccc3c2)cc[n+]1Cc1ccc2ccccc2c1.[Br-] [Compound 5]

Compound: Clc1c(Cl)[n+](Cc2ccc3ccccc3c2)cn1Cc1ccc2ccccc2c1.[Br-] [IS23, 4,5-dichloro-1,3-bis(naphthalen-2-ylmethyl)imidazolium bromide]
time of morphological changes (cell shrinkage, rounding, detachment) [8]: within the first hour

Compound: CCCCc1n(Cc2ccc3ccccc3c2)cc[n+]1Cc1ccc2ccccc2c1.[Br-] [Compound 4]
TGI [9]: 2.82 µM | GI50 ([9]; Homo sapiens): 1250 nM | TGI [10]: 2.75 µM | GI50 ([10]; Homo sapiens): 1290 nM | TGI [11]: 1.89 µM | GI50 ([11]; Homo sapiens): 491 nM | pIC50 [2]: 5.46 to 6.18 | TGI [12]: 2.93 µM | GI50 ([12]; Homo sapiens): 1350 nM | behaviour on addition of water to the DMSO solution [3]: slight precipitation | TGI ([13]; A549/ATCC): 3.24 µM | GI50 ([13]; Homo sapiens, A549): 1670 nM | TGI ([14]; EKVZ): 3.47 µM | GI50 ([14]; Homo sapiens): 1350 nM | Growth % Average [7]: −1.36% | TGI [15]: 2.35 µM | GI50 ([15]; Homo sapiens): 844 nM

pIC50 [2]: 5.46 to 6.18 | behaviour on addition of water to the DMSO solution [3]: remained soluble
Compound: CCCc1n(Cc2ccc3ccccc3c2)cc[n+]1Cc1ccc2ccccc2c1.[Br-] [Compound 3]
Growth % Average [7]: 2.33%

Compound: N#CC(C#N)=NNc1cccc(Cl)c1 [CCCP, carbonylcyanide m-chlorophenylhydrazone, reference compound]
mitochondrial potential versus media control cells ([4]; positive control): mitochondria potential was decreased

pIC50 [2]: 5.46 to 6.18 | behaviour on addition of water to the DMSO solution [3]: slight precipitation
Compound: Cc1n(Cc2ccc3ccccc3c2)cc[n+]1Cc1ccc2ccccc2c1.[Br-] [Compound 1]
Growth % Average [7]: 21.19%
